Laboratory results: ChEMBL document CHEMBL1125244, “4',5'-unsaturated 5'-halogenated nucleosides. Mechanism-based and competitive inhibitors of S-adenosyl-L-homocysteine hydrolase” (J Med Chem, 1991)
In brackets after ≈: the same amount, converted by molar mass. Blank lines part the entries; values can stand above or below the compound they belong to.

Experiments:
[1] = system: Moloney murine leukemia virus; experiment: Antiretroviral activity in the XC-plaque assay using Moloney leukemia virus (MoLV) as a model for human immunodeficiency virus (HIV).; assay type: functional, organism-based
Adenosylhomocysteinase [2] = target: T1, Adenosylhomocysteinase (Rattus norvegicus, UniProt P10760); experiment: Time-dependent inhibitory activity against rat liver S-adenosyl-L-homocysteine hydrolase
T1 sequence (P10760 whole entry): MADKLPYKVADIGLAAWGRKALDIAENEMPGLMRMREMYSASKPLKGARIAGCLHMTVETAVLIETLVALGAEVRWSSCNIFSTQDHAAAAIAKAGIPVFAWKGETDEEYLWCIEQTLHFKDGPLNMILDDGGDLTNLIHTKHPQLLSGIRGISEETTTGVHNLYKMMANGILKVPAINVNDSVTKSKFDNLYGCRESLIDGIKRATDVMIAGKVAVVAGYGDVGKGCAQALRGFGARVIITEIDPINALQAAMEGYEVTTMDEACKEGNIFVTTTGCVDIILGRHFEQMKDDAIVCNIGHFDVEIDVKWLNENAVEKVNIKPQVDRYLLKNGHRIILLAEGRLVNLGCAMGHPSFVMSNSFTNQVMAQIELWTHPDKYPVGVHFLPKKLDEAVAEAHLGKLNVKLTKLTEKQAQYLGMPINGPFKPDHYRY

Adenosylhomocysteinase [3] = target: T2, Adenosylhomocysteinase (Mus musculus, UniProt P50247); experiment: Activity determined in mouse liver S-adenosyl-L-homocysteine hydrolase and expressed as KI values.
Adenosylhomocysteinase [4] = target: T1, Adenosylhomocysteinase; experiment: Activity determined in rat liver S-adenosyl-L-homocysteine hydrolase and expressed as Kinactivator values.
[5] = target: T3, Adenosylhomocysteinase (Rattus norvegicus) (UniProt P10760); experiment: (§1) Activity determined in rat liver S-adenosyl-L-homocysteine hydrolase and expressed as KI values.
T3 sequence (whole entry): T1 sequence (P10760 whole entry)

[6] = target: Adenosylhomocysteinase (Mus musculus) (UniProt P50247)
Adenosylhomocysteinase [7] = target: T1, Adenosylhomocysteinase; experiment: Activity determined in rat liver S-Adenosyl-L-homocysteine (SAH) Hydrolase and expressed as KI values; NA= not applicable
Adenosylhomocysteinase [8] = target: T2, Adenosylhomocysteinase; experiment: Activity determined in mouse liver S-Adenosyl-L-homocysteine (SAH) Hydrolase and expressed as KI values; NA= not applicable
Procedure, shortened: (§2)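 Partially purified mouse liver enzyme (38–55% ammonium sulfate fraction, stored at –70 °C), assayed in the synthetic direction. The mix held […] potassium phosphate, 2 mM 2-mercaptoethanol, 0.1 mM adenosine plus [³H]adenosine, 10 mM DL-homocysteine and 1.0 μM 2-deoxycoformycin, run 10–20 min at 37 °C. [³H]SAH was separated on Cellex-P and counted. Time-dependent inactivation constants came from the Kitz–Wilson method.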

Adenosylhomocysteinase [9] = target: T1, Adenosylhomocysteinase; experiment: Activity determined in rat liver S-adenosyl-L-homocysteine hydrolase and expressed as Kinactivator values; NA= not applicable
Adenosylhomocysteinase [10] = target: T2, Adenosylhomocysteinase; experiment: Activity determined in mouse liver S-adenosyl-L-homocysteine hydrolase and expressed as KI values; NA= not applicable; procedure, shortened: as §2
Adenosylhomocysteinase [11] = target: T1, Adenosylhomocysteinase; experiment: Activity determined in rat liver S-adenosyl-L-homocysteine hydrolase and expressed as KI values; NA= not applicable
Adenosylhomocysteinase [12] = target: T1, Adenosylhomocysteinase; experiment: as §1
[13] = target: T3, Adenosylhomocysteinase (Rattus norvegicus)
Adenosylhomocysteinase [14] = target: T2, Adenosylhomocysteinase; experiment: Activity determined in mouse liver S-Adenosyl-homocysteine hydrolase and expressed as KI values; NA= not applicable
Adenosylhomocysteinase [15] = target: T1, Adenosylhomocysteinase; experiment: Activity determined in rat liver S-Adenosyl-homocysteine hydrolase and expressed as KI values; NA= not applicable
Adenosylhomocysteinase [16] = target: T1, Adenosylhomocysteinase; experiment: Competitive inhibitory activity against rat liver S-Adenosyl-homocysteine hydrolase

Sequence of Adenosylhomocysteinase (Mus musculus) (P50247 2-432 limits assumed): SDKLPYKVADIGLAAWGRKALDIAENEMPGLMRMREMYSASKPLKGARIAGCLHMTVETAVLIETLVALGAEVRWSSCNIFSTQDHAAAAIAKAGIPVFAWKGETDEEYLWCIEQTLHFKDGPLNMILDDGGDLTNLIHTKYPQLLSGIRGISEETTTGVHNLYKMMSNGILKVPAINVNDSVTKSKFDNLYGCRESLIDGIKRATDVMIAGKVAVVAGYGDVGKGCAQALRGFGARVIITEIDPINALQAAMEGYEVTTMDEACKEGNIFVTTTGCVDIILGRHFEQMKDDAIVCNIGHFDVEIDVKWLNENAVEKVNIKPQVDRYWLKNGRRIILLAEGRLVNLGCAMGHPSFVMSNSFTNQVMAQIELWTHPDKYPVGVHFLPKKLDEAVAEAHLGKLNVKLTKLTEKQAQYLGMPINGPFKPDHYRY
T2 sequence (P50247 whole entry): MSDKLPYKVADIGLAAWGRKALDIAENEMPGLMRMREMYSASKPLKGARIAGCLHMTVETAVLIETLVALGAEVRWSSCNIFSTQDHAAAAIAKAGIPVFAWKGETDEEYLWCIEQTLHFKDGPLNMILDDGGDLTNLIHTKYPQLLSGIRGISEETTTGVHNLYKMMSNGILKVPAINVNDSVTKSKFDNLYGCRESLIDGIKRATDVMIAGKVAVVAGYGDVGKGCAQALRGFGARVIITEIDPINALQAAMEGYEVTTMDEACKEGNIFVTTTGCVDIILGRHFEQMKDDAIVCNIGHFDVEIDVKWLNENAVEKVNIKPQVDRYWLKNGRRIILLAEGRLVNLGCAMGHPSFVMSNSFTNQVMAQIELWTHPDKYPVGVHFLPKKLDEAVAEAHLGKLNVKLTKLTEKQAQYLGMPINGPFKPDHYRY

Compound: Nc1ncnc2c1ncn2C1O[C@H](C(F)F)[C@@H](O)[C@H]1O (stereo partly specified)
- IC50 [1]: 0.8 µg/mL (≈ 2.79 µM)
- Ki (Adenosylhomocysteinase [2]): 9.7 µM
- Ki (Adenosylhomocysteinase [3]): 10 µM
- Ki (Adenosylhomocysteinase [4]; read-out: Ki): 9.7 µM
- K inact [5]: 0.04 min⁻¹
- K inact [6]: 0.6 min⁻¹

Compound: Nc1ncnc2c1ncn2[C@H]1C[C@H](O)/C(=C\F)O1
- Ki (Adenosylhomocysteinase [7]): Not Active
- Ki (Adenosylhomocysteinase [8]): Not Active

Compound: Nc1ncnc2c1ncn2[C@H]1C[C@H](O)/C(=C/F)O1
- IC50 [1]: 10 µg/mL (≈ 39.8 µM)
- Ki (Adenosylhomocysteinase [9]): 150 µM
- Ki (Adenosylhomocysteinase [10]): Not Active
- Ki (Adenosylhomocysteinase [11]): Not Active

Compound: Nc1ncnc2c1ncn2[C@@H]1O/C(=C(/F)Cl)[C@@H](O)[C@H]1O
- IC50 [1]: 0.1 µg/mL (≈ 0.331 µM)
- Ki (Adenosylhomocysteinase [14]): Not Active
- Ki (Adenosylhomocysteinase [15]): Not Active
- Ki (Adenosylhomocysteinase [16]): 1.5 µM

Compound: Nc1ncnc2c1ncn2[C@@H]1O[C@H](CO)[C@@H](O)[C@@H]1O [VIDARABINE]
- IC50 [1]: 1 µg/mL (≈ 3.74 µM)
- Ki (Adenosylhomocysteinase [3]): 30 µM

Second part, the compound after the results:

- Ki (Adenosylhomocysteinase [12]): 6.5 µM
- IC50 [1]: 0.05 µg/mL (≈ 0.187 µM)
- Ki (Adenosylhomocysteinase [3]): 0.55 µM
- Ki (Adenosylhomocysteinase [4]): Not Active
- K inact [13]: 0.8 min⁻¹
- K inact [6]: 0.28 min⁻¹
Compound: Nc1ncnc2c1ncn2[C@@H]1O/C(=C\F)[C@@H](O)[C@H]1O

- IC50 [1]: 3.3 µg/mL (≈ 11.6 µM)
- Ki (Adenosylhomocysteinase [9]): 1.6 µM
- Ki (Adenosylhomocysteinase [10]): Not Active
- Ki (Adenosylhomocysteinase [11]): Not Active
Compound: Nc1ncnc2c1ncn2[C@@H]1O/C(=C\Cl)[C@@H](O)[C@H]1O

- IC50 [1]: 4.4 µg/mL (≈ 16.5 µM)
- Ki (Adenosylhomocysteinase [14]): Not Active
- Ki (Adenosylhomocysteinase [15]): Not Active
- Ki (Adenosylhomocysteinase [16]): 3.2 µM
Compound: Nc1ncnc2c1ncn2[C@@H]1O/C(=C/F)[C@@H](O)[C@@H]1O

- IC50 [1]: 1.3 µg/mL (≈ 4.31 µM)
- Ki (Adenosylhomocysteinase [9]): 3 µM
- Ki (Adenosylhomocysteinase [10]): Not Active
- Ki (Adenosylhomocysteinase [11]): Not Active
Compound: Nc1ncnc2c1ncn2[C@@H]1O/C(=C(\F)Cl)[C@@H](O)[C@H]1O

- IC50 [1]: 1.2 µg/mL (≈ 4.49 µM)
- Ki (Adenosylhomocysteinase [14]): Not Active
- Ki (Adenosylhomocysteinase [15]): Not Active
- Ki (Adenosylhomocysteinase [16]): 11 µM
Compound: Nc1ncnc2c1ncn2[C@@H]1O/C(=C\F)[C@@H](O)[C@@H]1O

- Ki (Adenosylhomocysteinase [12]): 2.4 µM
- IC50 [1]: 0.25 µg/mL (≈ 0.936 µM)
- Ki (Adenosylhomocysteinase [3]): 1.04 µM
- Ki (Adenosylhomocysteinase [4]): Not Active
- K inact [13]: 0.14 min⁻¹
- K inact [6]: 0.23 min⁻¹
Compound: Nc1ncnc2c1ncn2[C@@H]1O/C(=C/F)[C@@H](O)[C@H]1O
